Bioassay records as filed in PubChem.
Rows were chosen to be rich in hits. Some 2.1% of all compounds tested hit in one or more screens of this group.
CHRM1 antagonist: antagonists of human M1 muscarinic receptor. 360,000 compounds, 1.3% hits. P11229. inhibition, % at 3 µM. CHO-K1 hM1, Fluo-8 calcium fluorescence, ACh EC80 antagonist;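 active = percent inhibition above its own plate's cutoff, namely the mean of that plate's compound wells plus 3 SD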;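 also: peak over basal fluorescence ratio during 140 s after agonist addition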
CHRM5 PAM: CHRM5 positive allosteric modulation; 360,000 compounds, 0.3% hits; P08912; CHO-K1 hM5, Fluo-8 calcium, ACh EC20 PAM; 0% = ACh EC20, 100% = ACh EC100; activation, % at 3 µM;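 active = activation above the run cutoff, the mean activation of all test compounds plus 3 SD, cut at about 18% in these data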
Target sequence (P08912 whole entry, looked up): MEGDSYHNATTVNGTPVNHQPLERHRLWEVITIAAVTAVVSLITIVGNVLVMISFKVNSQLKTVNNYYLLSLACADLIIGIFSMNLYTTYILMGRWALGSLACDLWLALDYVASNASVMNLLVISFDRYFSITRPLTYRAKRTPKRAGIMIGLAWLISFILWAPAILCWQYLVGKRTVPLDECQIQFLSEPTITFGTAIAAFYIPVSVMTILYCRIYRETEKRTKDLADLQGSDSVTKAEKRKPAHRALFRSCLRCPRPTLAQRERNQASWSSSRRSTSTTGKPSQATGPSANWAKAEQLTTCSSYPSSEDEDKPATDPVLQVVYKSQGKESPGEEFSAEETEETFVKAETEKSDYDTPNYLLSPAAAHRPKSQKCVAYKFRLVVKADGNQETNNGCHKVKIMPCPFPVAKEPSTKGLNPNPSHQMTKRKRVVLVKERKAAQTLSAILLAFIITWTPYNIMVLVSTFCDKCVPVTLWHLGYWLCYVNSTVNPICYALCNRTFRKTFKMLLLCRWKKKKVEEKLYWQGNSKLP
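Replicates: One well per compound, no replicates | System: Human M5 receptor in CHO-K1 cells | Benchmarks: Low control EC20 acetylcholine (0%), high control EC100 acetylcholine (100%) | Probe or stimulus: Acetylcholine, EC20 level | Times: Fluo-8 loading 80 min at 37 °C plus 30 min room temperature | Signal: Intracellular calcium via Fluo-8 fluorescence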
CHRM1 PAM: potentiates human M1 receptor response to acetylcholine; P11229; CHO-K1 hM1, Fluo-8 calcium fluorescence, ACh EC20; 0% = ACh EC20, 100% = maximal ACh; activation, % at 3 µM; 360,000 compounds, 0.088% hits; in the data active = activation above about 19%, passing the limit was not always enough
CHRM5 agonist: CHRM5 agonism in calcium assay; P08912; CHO-K1 hM5 cells, Fluo-8 calcium fluorescence; 0% DMSO wells, 100% maximal acetylcholine response; activation, % at 3 µM; 360,000 compounds, 0.19% hits; AID 624037;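 active = activation above the run's mean over test compounds plus 3 SD, cut at about 23% in these data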;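 also: signal is peak over basal fluorescence ratio across the kinetic read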
M1 ag: human M1 muscarinic receptor agonism | P11229 | CHO-K1 hM1, Fluo-8 calcium fluorescence, agonist mode; 0% DMSO, 100% acetylcholine EC100 | activation, % at 3 µM | 360,000 compounds, 0.33% hits | AID 588814;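 active = activation above the run's mean compound activation plus 3 SD, cut at about 16% in these data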;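 also: peak over basal fluorescence ratio within a 140 s kinetic read after compound addition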
M5 antag: CHRM5 antagonism in calcium assay; P08912; CHO-hM5 cells, Fluo-8 calcium fluorescence, ACh EC80; inhibition, % at 3 µM; 360,000 compounds, 0.59% hits;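 active = inhibition above a per-plate cutoff, the mean of that plate's test compounds plus 3 SD, cut at about 27% in these data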
Hits are given with their value.

Screening CC(O)(C#CCN1CCCC1)c1ccccc1 (configuration not stated) returned CHRM1 antagonist 41, CHRM5 PAM inactive, CHRM1 PAM inactive, CHRM5 agonist inactive, M1 ag inactive and M5 antag inactive.
For COc1ccc(CNC(=O)c2cc(S(=O)(=O)N3CCCCC3)ccc2N2CCOCC2)cc1OC the results were CHRM1 antagonist inactive, CHRM5 PAM inactive, CHRM1 PAM inactive, CHRM5 agonist inactive, M1 ag inactive and M5 antag inactive.
CCOC(=O)CSc1nc2sc3c(c2c(=O)n1C1CCCCC1)CCN(C)C3 was read as CHRM1 antagonist 24.2, CHRM5 PAM inactive, CHRM1 PAM inactive, CHRM5 agonist inactive, M1 ag inactive and M5 antag inactive.
O=C(C1CCC1)N1CCN(c2cccc(C(F)(F)F)c2)CC1 was read as CHRM1 antagonist inactive, CHRM5 PAM inactive, CHRM1 PAM inactive, CHRM5 agonist inactive, M1 ag inactive and M5 antag inactive.
`COc1cccc(NC(=O)C2CCCCC2)c1` gave CHRM1 antagonist inactive, CHRM5 PAM inactive, CHRM1 PAM inactive, CHRM5 agonist inactive, M1 ag inactive and M5 antag inactive.
Cc1nn(CC(=O)O)c(C)c1C was read as CHRM1 antagonist inactive, CHRM5 PAM inactive, CHRM1 PAM inactive, CHRM5 agonist inactive, M1 ag inactive and M5 antag inactive.
`Cc1cc(OCCN2CCC(Cc3ccccc3)CC2)ccc1[N+](=O)[O-]` gave CHRM1 antagonist 101, CHRM5 PAM inactive, CHRM1 PAM inactive, CHRM5 agonist inactive, M1 ag inactive and M5 antag inactive.
`COc1cc(NC2CCCCC2O)c2nc(-c3ccc(Cl)cc3)ccc2c1` (configuration not stated) gave CHRM1 antagonist inactive, CHRM5 PAM inactive, CHRM1 PAM inactive, CHRM5 agonist inactive, M1 ag inactive and M5 antag inactive.
Screening O=S(=O)([O-])CCC[N+]1(CC#Cc2ccccc2)CCCCC1 returned CHRM1 antagonist inactive, CHRM5 PAM inactive, CHRM1 PAM inactive, CHRM5 agonist inactive, M1 ag inactive and M5 antag inactive.
For COCCN(C(=O)Cc1cccs1)C(C(=O)NCc1ccc(OC)cc1)c1ccc(C)cc1 (configuration not stated) the results were CHRM1 antagonist inactive, CHRM5 PAM inactive, CHRM1 PAM inactive, CHRM5 agonist inactive, M1 ag inactive and M5 antag inactive.
`Cc1ccc(NC(=O)Nc2cccc([N+](=O)[O-])c2)cc1F` gave CHRM1 antagonist inactive, CHRM5 PAM inactive, CHRM1 PAM inactive, CHRM5 agonist inactive, M1 ag inactive and M5 antag 28.
Screening O=C1C=CC(=Nc2ccc3c(c2)C(=O)c2ccccc2-3)O1 returned CHRM1 antagonist inactive, CHRM5 PAM inactive, CHRM1 PAM inactive, CHRM5 agonist inactive, M1 ag inactive and M5 antag inactive.
O=C(Nc1cccc(Cl)c1)Nc1ccc(Br)cc1F was read as CHRM1 antagonist 33, CHRM5 PAM inactive, CHRM1 PAM inactive, CHRM5 agonist inactive, M1 ag inactive and M5 antag inactive.
Screening CC(C)Cn1c(N)c(C(=O)COC(=O)CCc2nc3ccccc3s2)c(=O)n(C)c1=O returned CHRM1 antagonist inactive, CHRM5 PAM inactive, CHRM1 PAM inactive, CHRM5 agonist inactive, M1 ag inactive and M5 antag 32.
For CN1CCC2(CC1)N=C(c1ccc(F)cc1)C(=S)N2C(=O)c1ccc(C(C)(C)C)cc1 the results were CHRM1 antagonist 49, CHRM5 PAM inactive, CHRM1 PAM inactive, CHRM5 agonist inactive, M1 ag inactive and M5 antag 33.
For COc1ccc(N2C(=O)CSC23C(=O)N2CCCc4cccc3c42)cc1 (configuration not stated) the results were CHRM1 antagonist 85.3, CHRM5 PAM inactive, CHRM1 PAM inactive, CHRM5 agonist inactive, M1 ag inactive and M5 antag 52.2.
For Cc1cc(N2CCCCC2)nc(N2CCCCC2)n1 the results were CHRM1 antagonist inactive, CHRM5 PAM inactive, CHRM1 PAM inactive, CHRM5 agonist inactive, M1 ag 28 and M5 antag inactive.
For O=C(Nc1ccc(N2CCN(C(=O)c3ccccc3)CC2)c(Cl)c1)c1ccc(Br)o1 the results were CHRM1 antagonist inactive, CHRM5 PAM inactive, CHRM1 PAM inactive, CHRM5 agonist inactive, M1 ag inactive and M5 antag inactive.
Screening Clc1ccc(-c2nnc(CSc3nnc(-c4cccs4)n3Cc3ccccc3)o2)cc1 returned CHRM1 antagonist inactive, CHRM5 PAM inactive, CHRM1 PAM inactive, CHRM5 agonist inactive, M1 ag inactive and M5 antag 28.6.
CC(C)c1ccc(-c2nc(N3CCCC3)nc3n[nH]c(N)c23)cc1 was read as CHRM1 antagonist inactive, CHRM5 PAM 54, CHRM1 PAM inactive, CHRM5 agonist inactive, M1 ag inactive and M5 antag inactive.
O=C(Nc1nc(-c2ccccc2)cs1)c1ccccc1NS(=O)(=O)c1ccc(F)cc1 was read as CHRM1 antagonist 41.7, CHRM5 PAM inactive, CHRM1 PAM inactive, CHRM5 agonist inactive, M1 ag inactive and M5 antag 42.1.
`CCOC(=O)c1sc2nc(CC(=O)OC)nc(N3CCN(c4ccc(OC)cc4)CC3)c2c1C` gave CHRM1 antagonist inactive, CHRM5 PAM inactive, CHRM1 PAM inactive, CHRM5 agonist inactive, M1 ag inactive and M5 antag inactive.
COc1ccc(-n2nc(C(=O)Nc3ccc4c(c3)OCO4)c3ccccc3c2=O)cc1 was read as CHRM1 antagonist inactive, CHRM5 PAM inactive, CHRM1 PAM inactive, CHRM5 agonist inactive, M1 ag inactive and M5 antag inactive.
`COc1cc2c(cc1OC)CN(C(=O)c1ccc(OC)c([N+](=O)[O-])c1)CC2` gave CHRM1 antagonist inactive, CHRM5 PAM inactive, CHRM1 PAM inactive, CHRM5 agonist inactive, M1 ag inactive and M5 antag inactive.
Cn1c(=O)c2[nH]c(CCCCCCCCc3nc4ccccc4[nH]3)nc2n(C)c1=O was read as CHRM1 antagonist 37, CHRM5 PAM inactive, CHRM1 PAM inactive, CHRM5 agonist inactive, M1 ag inactive and M5 antag inactive.
`CC(NC(=O)C12CC3CC(CC(C3)C1)C2)c1ccc2c(c1)OCCO2` (configuration not stated) gave CHRM1 antagonist inactive, CHRM5 PAM inactive, CHRM1 PAM inactive, CHRM5 agonist inactive, M1 ag inactive and M5 antag inactive.
